# Results from different studies.
# Each line is one published result; the experiments were not run side by side.
# Target: Serine/threonine-protein kinase mTOR (MTOR, Homo sapiens, UniProt P42345)
Compound,effect on,action,method,concentration,endpoint,result
CNCc1ccc(-c2cc(-c3nc(-c4ccc(S(=O)(=O)C(C)C)cc4)cnc3N)on2)cc1,enzyme activity,inhibitor,,0.4 µM,inhibition,0%
CC(C)CCn1c(SCC(=O)Nc2ccccc2C(F)(F)F)nc2nccnc2c1=O,enzyme activity,inhibitor,,10 µM,inhibition,< 20%
CC(C)(C)c1nc2c(s1)c1nc(N)ncc1c1ccc(NS(=O)(=O)c3c(F)cccc3F)c(F)c12,enzyme activity,inhibitor,radiometric,1 µM,remaining activity,103%
Cc1noc([C@H]2C[C@@H](c3ccc(C(F)(F)F)cc3)CN(C(=O)N3CCS(=O)(=O)C3)C2)n1,cell-free assay,,competition with immobilised ligand,1 µM,remaining binding,92%
Cc1ccc(NC(=O)c2ccc(C)c(C(F)(F)F)c2)cc1C#Cc1nn(C2CCC(O)CC2)c2ncnc(N)c12 (centres unmarked),cell-free assay,inhibitor,,10 µM,remaining signal,101%
CCCS(=O)(=O)Nc1ccc(F)c(C(=O)c2c[nH]c3ncc(-c4ccc(Cl)cc4)cc23)c1F,enzyme activity,inhibitor,,1 µM,inhibition,< 10%
CCCOc1ccc(OC)c(F)c1C(=O)c1ccc(C(=O)N[C@@H]2CNC[C@H]2NC(=O)c2ccc3[nH]ncc3c2)cc1,enzyme activity,inhibitor,,10 µM,remaining activity,86%
N[C@@H]1CCN(c2nccc(-c3cnn4ncccc34)n2)C1,binding,,,1 µM,remaining binding,99%
Cc1cc(NC(=O)c2cccc3cc(-c4cccc5[nH]nc(N)c45)ccc23)ccc1F,enzyme activity,inhibitor,,0.1 µM,activity vs control,92%
CCc1ccccc1C(=O)Nc1n[nH]c2c(C)c(F)c(C3C(C#N)=C(C)N(C)C(C)=C3C#N)cc12,cell-free assay,,competition with immobilised ligand,1 µM,remaining binding,100%
COc1cc2ncnc(Nc3ccc(Oc4ccccc4)cc3C)c2cc1OC,enzyme activity,inhibitor,,1 µM,inhibition,1%
COCCOc1nc(-c2ccc(Cl)nc2)nc2c1CN(C(=O)c1ncn3ccccc13)CC2,cell-free assay,,competition with immobilised ligand,0.1 µM,remaining binding,97%
CC(C)c1ccc(NC(=O)c2cccs2)c(-c2nc3ccccc3[nH]c2=O)c1,enzyme activity,inhibitor,,1 µM,activity vs control,85%
COc1ccc2c(c1)O[C@@H](c1ccc(OC)c(OC)c1)C[C@H]2NC(=O)C1(c2ccc3c(c2)OC(F)(F)O3)CC1,cell-free assay,,competition with immobilised ligand,1 µM,remaining binding,100%
O=C(CSc1nc2nccnc2c(=O)n1CCc1ccccc1)Nc1nccs1,enzyme activity,inhibitor,,10 µM,inhibition,4%
CNC(=O)Nc1ccc2c(c1)[C@@]1(CC2)OC(=O)N(CC(=O)N(Cc2ccc(F)cc2)[C@@H](C)C(F)(F)F)C1=O,cell-free assay,,competition with immobilised ligand,1 µM,remaining binding,100%
Cc1ccc(C(=O)NCc2ccsc2)cc1C#Cc1cn(C(C)C)c2ncnc(N)c12,enzyme activity,inhibitor,,1 µM,activity vs control,105%
